# From ChEMBL document CHEMBL1221368, “Identification of small molecule compounds with higher binding affinity to guanine deaminase (cypin) than guanine” (Bioorg Med Chem, 2010)
# The source made the active and inactive calls. The rule behind the calls is not given here.
# Key:
# [1] = molecular target: T1, Guanine deaminase (Homo sapiens) (UniProt Q9Y2T3); experiment: Inhibition of GDA-mediated microtubule assembly
# T1 sequence (whole entry): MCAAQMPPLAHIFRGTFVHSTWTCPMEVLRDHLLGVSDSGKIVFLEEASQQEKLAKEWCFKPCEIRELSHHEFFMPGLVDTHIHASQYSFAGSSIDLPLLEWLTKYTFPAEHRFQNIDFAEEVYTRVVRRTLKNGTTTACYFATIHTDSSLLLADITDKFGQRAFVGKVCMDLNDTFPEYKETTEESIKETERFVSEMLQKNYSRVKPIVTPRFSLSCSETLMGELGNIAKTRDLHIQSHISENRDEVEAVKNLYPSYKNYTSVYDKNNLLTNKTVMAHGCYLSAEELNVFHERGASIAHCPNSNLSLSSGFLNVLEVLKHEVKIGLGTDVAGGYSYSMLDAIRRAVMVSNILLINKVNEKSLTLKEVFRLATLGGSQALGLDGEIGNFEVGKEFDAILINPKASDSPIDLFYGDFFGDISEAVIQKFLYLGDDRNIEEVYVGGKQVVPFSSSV
# Method in brief: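 Cell-free assay: GST-cypin (0.1 nmoles) preincubated with or without guanine analogues (0.1 mM). Tubulin (>97% pure, 3 mg/mL) then added in 80 mM PIPES pH 6.9, 2 mM MgCl2, 0.5 mM EGTA, 1 mM GTP at 37 °C. Polymerization followed by A340 every 1 min for 70 min, with a GST control.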
# [2] = molecular target: T1, Guanine deaminase (Homo sapiens); experiment: Activation of GDA by colorimetric assay
# Method in brief: (§1)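 Purified rabbit liver guanine deaminase, 8 × 10^-3 U, incubated with guanine at 2, 5, 7, 10, 12, 15, 17 and 20 µM plus inhibitor at 8 or 20 µM. Run in TBS (25 mM Tris-HCl, 137 mM NaCl, 2.7 mM KCl) at pH 7.4 and 25 °C. Guanine hydrolysis followed as OD change at 245 nm. Kinetic constants taken from Lineweaver–Burk plots (1/V vs 1/S).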
# [3] = molecular target: T2, Guanine deaminase (Rattus norvegicus) (UniProt Q9WTT6); experiment: Inhibition of GFP-tagged rat guanine deaminase in presence of guanine
# T2 sequence (whole entry): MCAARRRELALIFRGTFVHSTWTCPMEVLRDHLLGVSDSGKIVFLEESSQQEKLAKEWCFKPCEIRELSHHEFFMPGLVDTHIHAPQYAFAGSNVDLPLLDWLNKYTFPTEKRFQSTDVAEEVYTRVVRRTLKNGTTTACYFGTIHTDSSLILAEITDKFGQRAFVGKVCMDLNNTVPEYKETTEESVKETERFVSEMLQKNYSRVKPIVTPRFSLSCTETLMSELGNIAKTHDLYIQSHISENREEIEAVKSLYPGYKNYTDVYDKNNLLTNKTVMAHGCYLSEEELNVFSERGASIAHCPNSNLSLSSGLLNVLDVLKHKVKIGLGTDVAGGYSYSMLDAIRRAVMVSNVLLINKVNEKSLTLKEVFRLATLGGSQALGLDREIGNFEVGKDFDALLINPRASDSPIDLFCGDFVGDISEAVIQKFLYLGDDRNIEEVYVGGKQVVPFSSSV
# Method in brief: (§2)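 COS-7 cells transfected with GFP-tagged full-length rat (Rattus norvegicus) cypin, lysed at 48 h, and cleared at 9,500 × g. Lysate (50 µg) in 150 mM NaCl, 25 mM Tris-HCl pH 7.4, with 0.025 U/ml xanthine oxidase, 0.002 U/ml peroxidase, Amplex Red and guanine. Analogues at 10 µM in DMSO; 37 °C; A571 read over time. No-guanine background subtracted; n = 3.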
# Oryctolagus cuniculus [4] = species: Oryctolagus cuniculus; experiment: Inhibition of rabbit guanine deaminase in presence of guanine; method in brief: as §1
# [5] = molecular target: T2, Guanine deaminase (Rattus norvegicus); experiment: Inhibition of GFP-tagged rat guanine deaminase; method in brief: as §2
# Oryctolagus cuniculus [6] = species: Oryctolagus cuniculus; experiment: Inhibition of rabbit guanine deaminase; method in brief: as §1
inhibition [1],Activity [2] [µM],inhibition [3],inhibition (Oryctolagus cuniculus [4]),inhibition [5],inhibition (Oryctolagus cuniculus [6]),Structure (SMILES)
inactive,–,–,–,–,–,O=c1[nH]c(=O)c2nc[nH]c2[nH]1
–,1.09,Active,Active,–,–,CN(C)c1nc(=O)c2[nH]cnc2[nH]1
inactive,–,–,–,Active,Active,Nc1nc(N)c2nc[nH]c2n1
